Results on five molecules are retold here after ChEMBL document CHEMBL4390639, “Design, Synthesis, and Biological Evaluation of Novel Allosteric Protein Disulfide Isomerase Inhibitors” (J Med Chem, 2019).

Assay [1] has as its system A 172. The assay can be described thus: Induction of endoplasmic reticulum stress in human A172 cells assessed as increase in GRP78 expression at 20 uM measured after 24 hrs by Western blot analysis. Format: functional, cell-based. Background: Immunoblotting shows a protein as a band on a membrane.
The target of assay [2] is T1, Protein disulfide-isomerase (Homo sapiens, UniProt P07237). Kind of assay: Binding affinity to recombinant human N-terminal His-tagged PDI expressed in Escherichia coli BL21 (DE3) pLysS by isothermal titration calorimetry. A general note: ITC needs no label: the signal is the heat of the interaction.
Target sequence in this assay (P07237 whole entry): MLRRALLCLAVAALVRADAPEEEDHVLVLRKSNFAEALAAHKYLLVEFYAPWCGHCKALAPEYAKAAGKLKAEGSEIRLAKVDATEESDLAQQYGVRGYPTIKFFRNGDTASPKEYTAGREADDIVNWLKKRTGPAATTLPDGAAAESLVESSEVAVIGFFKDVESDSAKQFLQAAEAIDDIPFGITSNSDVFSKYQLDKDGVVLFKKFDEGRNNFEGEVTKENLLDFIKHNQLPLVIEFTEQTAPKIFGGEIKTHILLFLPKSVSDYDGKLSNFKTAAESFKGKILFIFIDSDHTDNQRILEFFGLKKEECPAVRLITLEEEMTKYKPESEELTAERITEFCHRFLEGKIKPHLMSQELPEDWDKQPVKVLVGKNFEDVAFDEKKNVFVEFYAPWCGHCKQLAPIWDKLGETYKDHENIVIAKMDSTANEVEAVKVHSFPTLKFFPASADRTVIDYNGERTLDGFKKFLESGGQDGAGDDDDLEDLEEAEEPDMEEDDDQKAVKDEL
For assay [3], the target named is T1, Protein disulfide-isomerase. The assay can be described thus: Binding affinity to recombinant human N-terminal His-tagged PDI expressed in Escherichia coli BL21 (DE3) pLysS assessed as change in melting temperature at 100 uM by ROX dye based thermal shift assay. In a few lines: (§1)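 Purified wild-type, C53S/C397S or H256A PDI at 0.5 mg/mL in 50 mM Tris, pH 7.0, with or without 100 μM compound, was mixed with ROX dye in a 20 µL well. DMSO (5% in buffer) was the control. Samples were heated 25–99 °C at 1 °C/min, and the Boltzmann melting temperature shift versus DMSO was reported. Mean ± SD of three experiments.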
Target sequence in this assay (P07237 18-508 limits assumed): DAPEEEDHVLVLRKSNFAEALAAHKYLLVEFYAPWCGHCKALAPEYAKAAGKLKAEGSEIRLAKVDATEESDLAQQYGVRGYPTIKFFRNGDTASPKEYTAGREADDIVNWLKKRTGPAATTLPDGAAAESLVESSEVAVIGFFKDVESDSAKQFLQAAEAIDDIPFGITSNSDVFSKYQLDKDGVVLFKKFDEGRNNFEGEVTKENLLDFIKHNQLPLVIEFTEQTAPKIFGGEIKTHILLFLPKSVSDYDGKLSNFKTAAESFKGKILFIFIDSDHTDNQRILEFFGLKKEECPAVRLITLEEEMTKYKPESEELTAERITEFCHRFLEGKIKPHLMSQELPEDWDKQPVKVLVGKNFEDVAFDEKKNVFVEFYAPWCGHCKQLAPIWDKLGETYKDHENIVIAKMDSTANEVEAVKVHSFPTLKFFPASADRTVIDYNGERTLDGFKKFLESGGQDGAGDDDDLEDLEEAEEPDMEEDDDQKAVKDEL

Assay [4] is described as follows: Therapeutic ratio of IC50 for HFF1 cells to IC50 for human NU04 cells. In a few lines: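 Ratio of two growth-inhibition IC50s, HFF-1 normal human fibroblasts over NU04 glioma cells. Cells were grown as monolayers at 37 °C in 5% CO2, with NU04 seeded at 4000 cells/well. After overnight attachment, cells were exposed to compound or vehicle for 72 h. MTT (3 mg/mL) was added for 4 h, and formazan dissolved in DMSO was read at 570 nm. IC50s came from nonlinear regression of log concentration-response curves, with at least three independent experiments.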

The test system of assay [5] is U-87 MG. Kind of assay: Cytotoxicity against human U87MG cells assessed as inhibition of cell growth measured after 72 hrs by MTT assay. Format: functional, cell-based, U-87MG ATCC. The following applies: Homo sapiens, U-87 MG, 72 h; read-out: IC50. An outline of the steps: (§2)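 A172 and NU04 cells were seeded at 4000 cells/well and U87MG at 5000 cells/well, incubated overnight at 37 °C, 5% CO2, then exposed to compound or vehicle for 72 h. MTT (3 mg/mL) was added for 4 h, formazan was dissolved in DMSO, and absorbance was read at 570 nm. IC50 came from nonlinear regression; mean ± SD of at least three experiments.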
For orientation: Formazan colour is commonly taken as a measure of viable cells.

Assay [6] has as its system Protein disulfide-isomerase (Homo sapiens), P07237 [C53S,C397S]. The assay can be described thus: Binding affinity to recombinant human N-terminal His-tagged PDI C53S/C397S double mutant expressed in Escherichia coli BL21 (DE3) pLysS assessed as change in melting temperature at 100 uM by ROX dye based thermal shift assay. In a few lines: as §1
Assay [7] relates to Protein disulfide-isomerase (Homo sapiens), P07237 [H256A]. The assay can be described thus: Inhibition of recombinant human N-terminal His-tagged PDI H256A mutant expressed in Escherichia coli BL21 (DE3) pLysS at 10 uM assessed as reduction in enzyme-mediated bovine insulin aggregation. In a few lines:
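Insulin reductase assay against H256A PDI: 0.4 μM enzyme preincubated with compounds at 10 μM for 1 h at 37 °C in 100 mM sodium phosphate, 2 mM EDTA, 8 μM DTT, pH 7.0. Then 500 μM DTT and 130 μM bovine insulin added; aggregation read at 620 nm at room temperature. Activity % from OD change at 0 and 80 min, relative to PDI and DTT-only controls; three experiments.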

The target of assay [8] is T1, Protein disulfide-isomerase. Kind of assay: Inhibition of recombinant human N-terminal His-tagged PDI expressed in Escherichia coli BL21 (DE3) pLysS assessed as reduction in enzyme-mediated bovine insulin aggregation at 40 uM measured after 1 hr in presence of 5 mM NAC. An outline of the steps: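 Compounds pretreated with NAC for 30 min at 37 °C, then added to the insulin reductase assay at final 40 μM compound with 0, 1, 2 or 5 mM NAC. The assay uses 0.4 μM PDI preincubated 1 h at 37 °C, then DTT and bovine insulin, read at 620 nm, with % activity at 80 min.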
Target sequence in this assay (P07237 18-508 limits assumed): as above

The target in assay [9] is Eukaryotic translation initiation factor 2 subunit 1 (Homo sapiens) (UniProt P05198). The assay can be described thus: Induction of EIF2alpha phosphorylation in human U87MG cells at 20 uM measured after 2 hrs by Western blot analysis. Format: cell-based. In a few lines:
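eIF2α phosphorylation in U87MG cells after 2 h with 1 µM PACMA31 or 20 µM analogues; tunicamycin 10 µg/mL as comparator. Lysates (Tris/NaCl/Triton/SDS, sonicated) quantified by BCA; 30 µg protein separated on 10% gels, blotted to PVDF, probed for phospho-eIF2α, detected by fluorescence.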

Assay [10] concerns U-87 MG. The assay can be described thus: Effect on PDI expression in human U87MG cells at 20 uM measured after 24 hrs by Western blot analysis. In kind it is functional, cell-based. Particulars: U-87MG ATCC.
The next assay deals with HFF-1. Kind of assay: Cytotoxicity against HFF1 cells assessed as inhibition of cell growth measured after 72 hrs by MTT assay. The following applies: Homo sapiens, HFF-1, 72 h. Format: cell-based. In a few lines:
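Cells grown as monolayers at 37 °C, 5% CO2, seeded and left overnight, then exposed to drug or vehicle for 72 h. MTT (20 μL of 3 mg/mL) added for 4 h, supernatant removed, formazan dissolved in DMSO, absorbance read at 570 nm. IC50 from nonlinear regression of log concentration–response curves; at least three independent experiments.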

In assay [11] the test system is A 172. Kind of assay: Cytotoxicity against human A172 cells assessed as inhibition of cell growth measured after 72 hrs by MTT assay. In kind it is functional, cell-based. The following applies: Homo sapiens, A 172, 72 h; read-out: IC50. An outline of the steps: as §2
Assay [12] relates to U-87 MG. The assay can be described thus: Induction of endoplasmic reticulum stress in human U87MG cells assessed as increase in GRP78 expression at 20 uM measured after 24 hrs by Western blot analysis. In kind it is functional, cell-based. Particulars: U-87MG ATCC. An outline of the steps:
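ER-stress immunoblot: 0.5 x 10^6 U87MG cells/well treated for 24 h with 20 µM analogues, 1 µM PACMA31 or DMSO; tunicamycin 10 µg/mL for 2 or 24 h as positive control. Lysis in Tris/NaCl/Triton/SDS buffer with sonication; 30 µg protein on 10% gels, transferred to PVDF, GRP78 probed, fluorescence imaging.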

The target of assay [13] is Focal adhesion kinase 1 (Homo sapiens) (UniProt Q05397). The assay can be described thus: Effect on FAK phosphorylation in human U87MG cells at 10 uM measured after 24 hrs by Western blot analysis. Format: cell-based.
Assay [14] relates to U-87 MG. The assay can be described thus: Effect on MMP2 expression in human U87MG cells at 10 uM measured after 24 hrs by Western blot analysis. In kind it is functional, cell-based. The following applies: U-87MG ATCC.
Assay [15] deals with U-87 MG. Kind of assay: Inhibition of colony formation in human U87MG cells […] by crystal violet staining based assay. Format: functional, cell-based. The following applies: U-87MG ATCC. In a few lines: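 Clonogenicity: U87MG cells seeded at 200 cells/well, left overnight, treated 24 h, then medium replaced and cells grown ten days. Stained 30 min with crystal violet, washed, imaged; normalized well intensity from three independent experiments.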

The test system of assay [16] is A 172. Kind of assay: Effect on PDI expression in human A172 cells at 20 uM measured after 24 hrs by Western blot analysis. In kind it is functional, cell-based.
In assay [17] the target is T1, Protein disulfide-isomerase. The assay can be described thus: Binding affinity to recombinant human N-terminal His-tagged PDI expressed in Escherichia coli BL21 (DE3) pLysS assessed as increase in melting temperature by ROX dye based thermal shift assay. In a few lines:
as §1
Target sequence in this assay (P07237 18-508 limits assumed): as above

The target is the same in assay [18]. The assay can be described thus: Inhibition of recombinant human N-terminal His-tagged PDI expressed in Escherichia coli BL21 (DE3) pLysS assessed as reduction in enzyme-mediated bovine insulin aggregation.
Target sequence in this assay (P07237 whole entry): as the sequence (P07237 whole entry) above

As a reminder, the pKd is the negative decadic logarithm of the Kd, by convention in mol/L. What is called ΔTm is the change in melting temperature against a reference sample. Usually pIC50 stands for the negative decadic logarithm of the IC50, by convention in mol/L.

pIC50, pKd: −log10 of the molar value. Active and inactive are the calls of the source. The rule behind the calls is not given here.

Sequence of Focal adhesion kinase 1 (Homo sapiens) (Q05397 2-1052 limits assumed): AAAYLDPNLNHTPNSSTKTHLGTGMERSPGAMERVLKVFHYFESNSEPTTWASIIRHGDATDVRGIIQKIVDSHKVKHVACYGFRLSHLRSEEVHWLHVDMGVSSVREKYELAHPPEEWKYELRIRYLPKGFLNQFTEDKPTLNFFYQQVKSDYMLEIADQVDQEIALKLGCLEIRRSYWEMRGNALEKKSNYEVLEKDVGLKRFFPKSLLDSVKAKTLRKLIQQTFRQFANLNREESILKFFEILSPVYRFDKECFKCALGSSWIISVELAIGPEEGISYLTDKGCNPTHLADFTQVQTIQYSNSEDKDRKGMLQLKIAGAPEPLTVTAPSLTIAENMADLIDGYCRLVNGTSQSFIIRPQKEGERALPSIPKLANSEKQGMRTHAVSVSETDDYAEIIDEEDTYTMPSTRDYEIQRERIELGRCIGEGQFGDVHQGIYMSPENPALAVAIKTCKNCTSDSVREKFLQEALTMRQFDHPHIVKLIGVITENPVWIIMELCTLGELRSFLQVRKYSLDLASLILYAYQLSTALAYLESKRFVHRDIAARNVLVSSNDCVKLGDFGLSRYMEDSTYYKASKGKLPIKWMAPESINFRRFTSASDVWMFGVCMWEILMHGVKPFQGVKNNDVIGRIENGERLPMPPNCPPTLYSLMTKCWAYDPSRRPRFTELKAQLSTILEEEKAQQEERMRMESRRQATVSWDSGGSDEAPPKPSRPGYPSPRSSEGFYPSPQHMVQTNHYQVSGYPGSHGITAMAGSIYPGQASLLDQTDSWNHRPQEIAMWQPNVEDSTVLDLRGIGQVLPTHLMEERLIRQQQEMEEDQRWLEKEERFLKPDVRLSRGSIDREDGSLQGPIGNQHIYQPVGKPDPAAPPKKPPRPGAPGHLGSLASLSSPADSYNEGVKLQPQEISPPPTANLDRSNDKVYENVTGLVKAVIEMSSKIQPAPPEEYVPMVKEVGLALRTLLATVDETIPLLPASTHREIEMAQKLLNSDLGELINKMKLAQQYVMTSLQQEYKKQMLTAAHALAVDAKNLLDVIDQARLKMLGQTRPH
Sequence of Eukaryotic translation initiation factor 2 subunit 1 (Homo sapiens) (P05198 whole entry): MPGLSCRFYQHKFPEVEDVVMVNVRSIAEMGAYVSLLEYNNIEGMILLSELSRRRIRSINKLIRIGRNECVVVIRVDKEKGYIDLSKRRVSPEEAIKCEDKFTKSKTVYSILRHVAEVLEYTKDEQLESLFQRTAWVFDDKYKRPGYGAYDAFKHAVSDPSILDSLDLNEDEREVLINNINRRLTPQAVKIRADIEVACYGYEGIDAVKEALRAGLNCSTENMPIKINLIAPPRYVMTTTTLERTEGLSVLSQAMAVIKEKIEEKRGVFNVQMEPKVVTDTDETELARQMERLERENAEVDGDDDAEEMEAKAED
Sequence of Protein disulfide-isomerase (Homo sapiens), P07237 [H256A] (P07237 whole entry H256A): as the sequence (P07237 whole entry) above, with H256A counted along it
Sequence of Protein disulfide-isomerase (Homo sapiens), P07237 [C53S,C397S] (P07237 whole entry C53S/C397S): as the sequence (P07237 whole entry) above, with C53S, C397S counted along it

On to `N#Cc1cccc(/C=C/C(=O)c2ccc(O)cc2)c1`, for which the result (with A 172 [1]; in assay [6]; in [9]; in the assay with U-87 MG [12]) was Active. For the same molecule, the pKd in [2] (read-out: Kd) is 5.04. The ΔTm in [3] was found to be 2.85 °C. Also, the “Ratio IC50” value in [4] came to 5.8. The negative-log IC50 (pIC50) is 4.97 to 4.99 in the assay with U-87 MG [5], 4.04 in the assay on HFF-1 and 4.77 in the assay with A 172 [11]. Moreover, the inhibition result in [7] was “inactive”. For the same molecule, the inhibition result in assay [8] is “Active”. The result (with U-87 MG [10]; in assay [13]; in the assay on U-87 MG [14]; with A 172 [16]) was inactive. Moreover, the inhibition result with U-87 MG [15] was “Dose-dependent effect”.
For the molecule `O=C(/C=C/c1ccc(-c2cccnc2)cc1)c1cccc(O)c1`, the outcome (in the assay on A 172 [1]; in assay [6]; in assay [9]; in the assay on U-87 MG [12]) was Active. For the same molecule, in assay [3], the ΔTm is 2.83 °C. In addition, in [4], the “Ratio IC50” value worked out at 4.57. The pIC50 was 4.97 with U-87 MG [5], 4.65 in the assay on HFF-1, 4.96 in the assay on A 172 [11] and 6.46 in assay [18]. For the same molecule, the inhibition result in assay [7] was “inactive”. Besides, the inhibition result in [8] was “Active”. For the same molecule, the outcome (in the assay with U-87 MG [10]; in assay [13]; with U-87 MG [14]; with A 172 [16]) was inactive. In addition, the Activity result in assay [17] is “Dose-dependent effect”. The inhibition entry with U-87 MG [15] was “Dose-dependent effect”.
`CCCCCN(CCCCC)S(=O)(=O)c1ccc(C(=O)/C=C/c2cccc(O)c2)cc1`: the outcome (in the assay with A 172 [1]; in assay [6]; in assay [9]; with U-87 MG [12]) was Active. Further, in assay [2], the Kd entry is given as “Nd(Insoluble)”. Moreover, in assay [3], the ΔTm is 3.58 °C. Further, in assay [4], the “Ratio IC50” value is reported as 3.85. In addition, the pIC50 in the assay with U-87 MG [5] is 4.82; in the assay with HFF-1, 4.53; with A 172 [11] it was 4.95; in [18] it was 6.09. Besides, in assay [7], the inhibition result was “Active”. The inhibition entry in assay [8] is “inactive”. Further, the outcome (with U-87 MG [10]; in assay [13]; in the assay with U-87 MG [14]; with A 172 [16]) was inactive. Further, the Activity result in [17] was “Dose-dependent effect”. The inhibition entry in the assay on U-87 MG [15] was “Dose-dependent effect”.
Consider `CCCCCN(CCCCC)S(=O)(=O)c1ccc(C(=O)/C=C/c2cccc(C#N)c2)cc1`, for which the result (in the assay on A 172 [1]; in assay [9]; in the assay on U-87 MG [12]) was Active. Moreover, the ΔTm in assay [3] amounted to 0.52 °C. Further, the “Ratio IC50” value in [4] is listed as 0.67. The pIC50 was 5.25 in the assay with U-87 MG [5], 5.47 with HFF-1, 5.05 in the assay with A 172 [11] and 6.80 in assay [18]. Besides, the inhibition result in assay [7] was “inactive”. The outcome (in the assay on U-87 MG [10]; in assay [13]; in the assay with U-87 MG [14]; in the assay with A 172 [16]) was inactive. In addition, the inhibition result with U-87 MG [15] is “Dose-dependent effect”.
On to `COC(=O)c1cccc(/C=C/C(=O)c2cccc(O)c2)c1`, for which the result (with A 172 [1]; in assay [6]; in assay [9]; in the assay with U-87 MG [12]) was Active. Also, in assay [2], the Kd result is listed as “Nd(Insoluble)”. Moreover, the ΔTm in [3] stood at 1.86 °C. The “Ratio IC50” value in [4] is given as 0.77. Moreover, the pIC50 with U-87 MG [5] is 4.78; with HFF-1, 4.76; in the assay on A 172 [11], 4.71; in assay [18], 6.92. For the same molecule, the inhibition entry in assay [7] and in assay [8] was “inactive” each time. Also, the outcome (in the assay with U-87 MG [10]; in [13]; in the assay on U-87 MG [14]; in the assay on A 172 [16]) was inactive. Further, in assay [17], the Activity entry is “Dose-dependent effect”. In addition, the inhibition result in the assay on U-87 MG [15] was “Dose-dependent effect”.
